Source: PubChem
In the library only some 3.3% were active in any assay of this set; here they are far more common.
UHRF1 MBD2 ctr – blocks human UHRF1 binding to methylated DNA. AID 687016. inhibition, % at 4.4 µM. 0.75% of 370,000 active. Q96T88. UHRF1 binding to methylated oligo, TR-FRET;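 also: UHRF1 SRA domain binding a hemimethylated CpG hairpin DNA probe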
LEDGF integ inh – blocks HIV-1 LEDGF/p75-dependent DNA integration. TR-FRET IN-LEDGF/p75 DNA integration, Eu/Cy5. inhibition, % at 3.7 µM. 0.64% of 370,000 active. AID 743269;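 active = inhibition above the screen-wide mean plus 3 SD, cut at about 13% in these data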;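 also: signal is the Cy5 over europium emission ratio at 671 and 618 nm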
PRMT1 inh – PRMT1 (human) inhibition, primary screen. inhibition, % at 2.79 µM. Q99873. 1.3% of 370,000 active. AID 652257. recombinant PRMT1, activity-based probe fluorescence polarization;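 active = inhibition above about 21% made by adding two undisclosed values, limit read from the data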
MBD2 DNA inh – inhibitors of human MBD2 binding to methylated oligonucleotide; inhibition, % at 4.4 µM; TR-FRET; AID 686964; Q9UBB5; 0.31% of 370,000 active; in the data active = inhibition above about 13%
SIAE inh – blocks human sialic acid acetylesterase; inhibition, % at 9.66 µM; Q9HAT2; 0.69% of 370,000 active; SIAE FP-Rh probe binding, fluorescence polarization;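 active = inhibition above a cutoff: mean of compounds within the control limits plus 3 SD of those, cut at about 17% in these data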
TDP2 absorb – blocks human TDP2 phosphodiesterase activity. O95551. recombinant TDP2, T5PNP hydrolysis, p-nitrophenol absorbance 415 nm. inhibition, % at 12.8 µM. 0.34% of 370,000 active. AID 720702;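 active = inhibition above the mean of all tested compounds plus 3 SD, set per campaign, cut at about 25% in these data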
Target sequence (O95551 whole entry, looked up): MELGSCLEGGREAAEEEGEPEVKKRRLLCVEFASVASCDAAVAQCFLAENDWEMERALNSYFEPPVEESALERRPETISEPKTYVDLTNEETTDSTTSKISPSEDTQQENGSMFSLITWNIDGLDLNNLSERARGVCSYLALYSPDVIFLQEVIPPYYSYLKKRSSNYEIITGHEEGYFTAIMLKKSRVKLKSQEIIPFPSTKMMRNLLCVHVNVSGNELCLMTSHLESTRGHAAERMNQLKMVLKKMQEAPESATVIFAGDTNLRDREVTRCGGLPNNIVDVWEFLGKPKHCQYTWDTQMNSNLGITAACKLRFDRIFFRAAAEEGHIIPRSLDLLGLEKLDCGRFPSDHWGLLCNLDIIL
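System – recombinant human TDP2 · Quantity – TDP2 enzyme at 120 nM final · Doses – single concentration, 12.8 µM nominal, with 1% DMSO · Incubation – 2 h at 37 °C · Measured by – epi absorbance of p-nitrophenol freed from T5PNP by hydrolysis · Read-out – % inhibition relative to enzyme-containing and enzyme-free wells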
UHRF1 ctr MBD2 – counter-screen for MBD2 inhibitors: human UHRF1 methylated DNA binding inhibitors | shares compounds with MBD2 DNA inh | UHRF1 binding to methylated oligonucleotide, TR-FRET | inhibition, % at 4.4 µM | 25% of 1,000 active | AID 720530;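 also: UHRF1 SRA domain binding a labeled hemimethylated CpG hairpin DNA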
MBD2 confirm – confirmation of human MBD2-DBD methylated oligonucleotide binding inhibitors. shares compounds with MBD2 DNA inh. TR-FRET MBD2-DBD binding to methylated oligonucleotide. inhibition, % at 4.4 µM. 26% of 1,000 active. AID 720531; in the data active = inhibition above about 14%
Large screens that a line does not name were inactive (follow-up assays come after a bar, where shown). Rule as the data show it, unless noted: active = inhibition above about 21%; inactive = the rest.

O=C(COC(=O)CNC(=O)c1ccccc1)Nc1ccc(Cl)cc1C(F)(F)F	none
COc1ccc2c(CC(=O)N3CCN(S(=O)(=O)c4ccc(F)cc4)CC3)coc2c1	MBD2 DNA inh 73 | UHRF1 ctr MBD2 inactive | MBD2 confirm inactive
COc1cc(OC)nc(Oc2ccccc2C=O)n1	none
O=C(O)CN1C(=O)/C(=C\c2cc(Br)ccc2OCc2ccccc2Cl)SC1=S	none
Cn1ccnc1SCC(=O)Nc1nc2ccccc2s1	MBD2 DNA inh 14 | UHRF1 ctr MBD2 inactive | MBD2 confirm inactive
O=C(Nc1ccc2c(c1)OCO2)OC1CC2CC1[C@H]1CCCCN1[C@H]2Cc1ccccc1 (stereo partly drawn)	none
Nc1ccc(-c2nc3ccccc3o2)cc1	none
CCCCCN1CCCCC(NC(=O)c2ccc(F)cc2)C1=O (stereo not drawn)	none
CC(C)CN1C(=O)C[C@]2(C(=O)N(C)c3ccc(NS(=O)(=O)c4ccc(F)cc4)cc32)C1c1ccccc1 (stereo partly drawn)	none
O=C(NC(=S)Nc1nc(-c2ccc(Br)cc2)cs1)c1cccnc1	MBD2 DNA inh 16 | UHRF1 ctr MBD2 inactive | MBD2 confirm inactive
CO[C@H]([C@H](C)/C=C/N(C)C=O)[C@@H](C)C(=O)CC[C@H](C)[C@H](O)[C@H](C)[C@H]1OC(=O)/C=C/C(C)=C/C[C@H](O)C[C@@H]2C=CC[C@@H](C[C@H](OC)C(C)(O)[C@@H](OC)C[C@@H](OC)[C@@H]1C)O2 (stereo partly drawn)	none
O=C(NCC(c1cccs1)N1CCOCC1)c1cn(-c2ccccc2)nc1-c1ccc(Cl)cc1 (stereo not drawn)	MBD2 DNA inh 14 | UHRF1 ctr MBD2 inactive | MBD2 confirm inactive
Cc1nc2ccc(C(=O)Nc3ccccc3Cl)cc2s1	MBD2 DNA inh 20.4 | UHRF1 ctr MBD2 inactive | MBD2 confirm inactive
COC(=O)[C@]12C[C@H](CC(=O)NCc3ccc(C)o3)C(=O)N(Cc3ccc(Cl)cc3Cl)C1=C[C@H](C1CCCC1)O[C@@H]2C	none
O=C(CSc1nnc(-c2cccs2)o1)Nc1cc(Cl)cc(Cl)c1	none
CCCCN1C(=O)C(NC(C)=O)c2cc(Br)ccc21 (stereo not drawn)	none
C[C@@H](NC(=O)[C@H]1O[C@@H](n2cnc3c(N)ncnc32)[C@H](O)[C@@H]1O)c1cccc2ccccc12	none
CC1CN(C2CCN(S(=O)(=O)c3ccccc3)CC2)CC(C)O1 (stereo not drawn)	none
CCC(=O)N(C)C[C@@H]1[C@H](c2ccc(C3=CCCCC3)cc2)[C@H](CO)N1C(=O)CC	none
Cc1c2cnn(CC(=O)Nc3c(F)c(F)cc(F)c3F)c(=O)c2c(C)n1Cc1ccccc1F	MBD2 DNA inh 14 | UHRF1 ctr MBD2 inactive | MBD2 confirm 29
CC(=O)N1CCN(c2ncnc3sc(-c4ccccc4)cc23)CC1	none
CC(Sc1nnc(C2CC2)n1C1CC1)C(=O)NCc1cccs1 (stereo not drawn)	none
COC(=O)[C@H](C(C)C)N(Cc1cn(CC2CCCCC2)nn1)S(=O)(=O)c1ccc(F)cc1Br	MBD2 DNA inh 17 | UHRF1 ctr MBD2 inactive | MBD2 confirm inactive
O=C1CC(Nc2ccc3ccccc3c2)C(=O)N1Cc1ccccc1 (stereo not drawn)	none
CCN(CC)CCNC(=O)c1ccc2c(c1NCCO)C(=O)c1ccccc1C2=O	MBD2 DNA inh 22 | UHRF1 ctr MBD2 inactive | MBD2 confirm 30
COc1ccc(C(C)=O)cc1COC(=O)c1ccc2c(c1)OCO2	MBD2 DNA inh 14 | UHRF1 ctr MBD2 inactive | MBD2 confirm inactive
O=C(/C=C/c1ccc(-c2ccccc2[N+](=O)[O-])o1)c1ccco1	UHRF1 MBD2 ctr 34.1, MBD2 DNA inh 14.4 | UHRF1 ctr MBD2 inactive | MBD2 confirm inactive
C/C=C/C=[N+](\[O-])C(C)/C(=N/O)c1ccc(F)cc1 (stereo not drawn)	MBD2 DNA inh 14.2 | UHRF1 ctr MBD2 inactive | MBD2 confirm inactive
CN=C1S/C(=C/c2cc(C)n(-c3ccc(Cl)cc3F)c2C)C(=O)N1C	none
Clc1ccc2nc(CNc3nc(N4CCOCC4)nc4c3ncn4-c3ccsc3)[nH]c2c1	none
CC(=O)Nc1nc(-c2ccccc2)ns1	MBD2 DNA inh 13 | UHRF1 ctr MBD2 inactive | MBD2 confirm inactive
COc1ccc(S(=O)(=O)CCC(=O)N2CCN(c3ccc(C(C)=O)cc3)CC2)cc1	UHRF1 MBD2 ctr 31.3, MBD2 DNA inh 18.4 | UHRF1 ctr MBD2 inactive | MBD2 confirm inactive
